# Source: PubChem (Johns Hopkins Ion Channel Center)
# TRPC4 PAM = positive allosteric modulators of TRPC4, primary screen, cell-based, mouse TRPC4beta, HEK293 mu-opioid, Fluo-4 calcium; Short transient receptor potential channel 4 (Mus musculus), Q9QUQ5; AID 2227, 2009; B-score at 10 µM; hit rate 0.42% among 310,000; DAMGO EC20, Fluo-4 Ca2+ flux; stronger effect = higher value;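 active = B-score of calcium response area above 5 SD of library B-scores, with initial fluorescence ratio within 5 SD of library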
# Target sequence (Q9QUQ5 whole entry, looked up): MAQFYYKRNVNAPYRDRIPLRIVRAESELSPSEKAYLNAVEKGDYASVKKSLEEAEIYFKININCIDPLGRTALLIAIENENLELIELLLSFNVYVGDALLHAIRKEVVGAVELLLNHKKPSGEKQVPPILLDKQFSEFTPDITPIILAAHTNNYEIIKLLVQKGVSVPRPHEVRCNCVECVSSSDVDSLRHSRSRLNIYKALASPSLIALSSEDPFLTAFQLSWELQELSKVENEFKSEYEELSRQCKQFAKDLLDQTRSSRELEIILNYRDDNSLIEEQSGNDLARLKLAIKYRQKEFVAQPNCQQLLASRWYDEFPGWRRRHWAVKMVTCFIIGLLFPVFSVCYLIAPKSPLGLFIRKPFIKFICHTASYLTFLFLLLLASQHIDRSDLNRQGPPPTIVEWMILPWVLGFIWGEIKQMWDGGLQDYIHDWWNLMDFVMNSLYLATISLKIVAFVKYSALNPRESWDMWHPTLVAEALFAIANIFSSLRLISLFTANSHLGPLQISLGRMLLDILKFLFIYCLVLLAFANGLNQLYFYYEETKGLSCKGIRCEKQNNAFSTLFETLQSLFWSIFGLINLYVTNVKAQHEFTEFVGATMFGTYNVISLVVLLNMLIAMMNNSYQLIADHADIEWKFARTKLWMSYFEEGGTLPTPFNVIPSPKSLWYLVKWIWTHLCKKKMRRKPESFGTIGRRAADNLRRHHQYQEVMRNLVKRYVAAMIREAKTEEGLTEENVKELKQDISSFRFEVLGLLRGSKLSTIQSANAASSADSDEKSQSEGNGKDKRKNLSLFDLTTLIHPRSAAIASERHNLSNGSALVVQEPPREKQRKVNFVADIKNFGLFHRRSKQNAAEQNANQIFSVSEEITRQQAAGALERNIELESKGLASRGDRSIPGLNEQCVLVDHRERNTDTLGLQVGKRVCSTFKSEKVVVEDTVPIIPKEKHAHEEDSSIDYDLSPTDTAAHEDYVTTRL
# TRPC4 inh = inhibitors of mouse TRPC4 channel, primary screen, Fluo4 calcium, HEK293 TRPC4beta/mu-opioid cells | Short transient receptor potential channel 4 (Mus musculus), Q9QUQ5 | hit rate 0.39% among 300,000 | B-score at 10 µM | AID 2247, 2010 | DAMGO-evoked Fluo4 calcium flux; stronger effect = lower value;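 active = B-score over 3 SD under the library average, no early fluorescence shift, positive overall ratio signal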
#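 System: stable TRPC4beta/mu-opioid receptor HEK293 cells; Dosing: single-point compound dosing; Measured by: Fluo4 Ca2+ flux fluorescence; Read-out basis: per-well B score of integrated baseline-normalized Fluo4 ratio.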
# Kir21 inh = inhibitors of mouse Kir2.1 inward-rectifier potassium channel; hit rate 0.85% among 310,000; B-score at 10 µM; HEK293-Kir2.1, FluxOR thallium flux fluorescence; stronger effect = lower value; AID 1672, 2009;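 active = fluorescence ratio B-score at or below minus 3 SD of library scores, with starting-brightness B-score within 2 SD, cut at about -4.2 in these data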;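 note: channel flux triggered by added potassium and thallium sulfate stimulus; B-score of peak minus minimum fluorescence over baseline after thallium stimulus; more negative B-score means stronger Kir2.1 block with less thallium influx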
# TRPC6 activator = mouse TRPC6 channel activators, primary screen, cell-based, HEK293, membrane potential dye; Short transient receptor potential channel 6 (Mus musculus), Q61143; HEK293-TRPC6 membrane potential dye fluorescence; stronger effect = higher value; B-score at 10 µM; hit rate 0.13% among 310,000; AID 2550, 2010;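 active = B-score of the integrated fluorescence ratio above library mean plus 3 SD, and starting fluorescence ratio within library mean plus 5 SD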;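 note: higher score means more depolarization so channel activation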
# TRPC6 inh = mouse TRPC6 channel inhibitors, primary screen, cell-based, HEK293, membrane potential dye; Short transient receptor potential channel 6 (Mus musculus), Q61143; ACh-evoked depolarization; stronger effect = lower value; B-score at 10 µM; hit rate 1.1% among 310,000;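 active = B-score under library mean minus 3 SD, initial fluorescence not abnormally high, positive integrated signal ratio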;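 note: B-score derived from integrated fluorescence ratio over the kinetic read; more negative B-score means stronger inhibition of depolarization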
# TRPC4 agonist = activators of mouse TRPC4 channel, primary screen, Fluo4 calcium, HEK293 TRPC4beta/mu-opioid cells; B-score at 10 µM; Short transient receptor potential channel 4 (Mus musculus), Q9QUQ5; Fluo4 calcium fluorescence; stronger effect = higher value; hit rate 0.49% among 310,000;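 active = B-score above 5 SD of library B-scores, and initial fluorescence ratio not above library mean plus 5 SD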;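 note: positive B-score marks a calcium rise read as TRPC4 activation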
#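 Assay system: HEK293 stable line with TRPC4beta plus mu-opioid receptor; schedule: 45 min room-temperature Fluo4 loading, 110 s read; technique: kinetic Fluo4 calcium fluorescence; evaluation: integrated baseline-normalised fluorescence ratio, converted to per-well B score; controls: buffer (low) and maximal DAMGO (high)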
# Hits are given with their value; – = inactive; · = no result shown. This is a sample that favours compounds with a hit; in the whole collection about 3% have one here.
SMILES,TRPC4 PAM,TRPC4 inh,Kir21 inh,TRPC6 activator,TRPC6 inh,TRPC4 agonist
Nc1[nH][nH]c(=O)c1N=Nc1cccc(Cl)c1,10,–,–,–,–,–
Cc1cc(C(F)(F)F)n2nc(-c3cccs3)cc2n1,–,–,–,–,–,–
Brc1nnc2n1-c1ccccc1Sc1ccccc1-2,–,–,-6,–,–,–
COc1cc(OC)c(OC)cc1CN(C)CCc1ccccn1,–,–,–,–,–,64
O=C(Nc1cccc(Cl)c1N1CCOCC1)c1ccco1,–,–,–,–,–,–
COc1ccc(NCc2nc3ccccc3n2CCOc2ccccc2)cc1,–,–,-4.55,–,–,–
C=CCCC1(C)C(=O)N(c2ccccc2)c2ccccc21 (stereo unspecified),–,–,-6,–,–,–
CCOc1cc(Br)c(C(C)NC(=O)c2cccnc2)cc1OCC (stereo unspecified),–,–,–,–,–,–
C/C(=N\NC(N)=S)C1C2C3CC4C5CC(C42)C1C53 (stereo unspecified),–,–,-6,–,–,–
CCC1CN(C(=O)Nc2ccc(C)cc2)c2cc(C)ccc2O1 (stereo unspecified),–,-6,–,–,–,–
O=C(NCC(=O)N1CCOCC1)c1ccccc1,–,–,–,–,–,–
Cc1cc(N2CCCN(C)CC2)nc2cc(Cl)ccc12,13,–,-4.6,–,–,–
CCN(CC)C(=O)c1ccc(NS(=O)(=O)c2ccc3[nH]c(=O)[nH]c3c2)cc1,–,–,–,–,–,–
O=C(NCC1(c2ccccc2)CCCC1)c1ccccc1Br,–,–,-5.3,–,–,–
Brc1ccc(OCCOCCOc2cccc3cccnc23)cc1,–,–,–,–,–,–
N#CC(C#N)=C1C=CC=CN1/C(=C\c1ccccc1)C(=O)c1cccs1,–,–,-4.99,–,–,–
CC1CCCN(c2c([N+](=O)[O-])cc(C(=O)O)cc2[N+](=O)[O-])C1 (stereo unspecified),–,-5,–,–,–,–
CCc1nnc(NC(=O)CSc2nnc(-c3ccccc3OC)n2-c2ccc(C)cc2)s1,–,–,–,–,–,–
CC(C)NS(=O)(=O)c1ccc(NC(=O)C(C)Oc2ccc(C(=O)c3ccccc3)cc2)cc1 (stereo unspecified),44,–,–,–,–,–
COc1ccc(CCNC(=O)C2(c3ccccc3)CC2)cc1,–,–,-4.6,–,–,–
COc1cc(S(=O)(=O)N2CCC(N3CCCCC3)CC2)ccc1-n1cnnn1,17,–,–,–,–,–
OCC1(CC2CCCCO2)CCN(C/C=C/c2ccccc2)CC1 (stereo unspecified),–,–,–,–,–,–
C/C(=N\NC(=O)c1ccccc1F)c1cccc(NC(=O)c2ccc(C)cc2)c1,–,–,–,–,–,–
COCCNC(=O)c1cccc(OC2CCN(C(C)COc3ccccc3)CC2)c1 (stereo unspecified),–,–,–,–,–,–
COc1cc(/C=C2\C(=O)N(c3ccc(NC(C)=O)cc3)N=C2c2ccccc2)ccc1O,15,–,–,–,–,–
SMILES,TRPC4 PAM,TRPC4 inh,Kir21 inh,TRPC6 activator,TRPC6 inh,TRPC4 agonist
CC(=O)NC(CC(=O)NCC(c1ccco1)N(C)C)c1ccccc1 (stereo unspecified),–,–,–,–,–,92
CN1CCC(Oc2ccccc2Sc2ccc(C(F)(F)F)cc2)CC1,–,–,-11,–,–,–
CC(c1ccco1)N(C(=O)CSc1ccc(Br)cc1)c1ccccn1 (stereo unspecified),–,–,-6.4,–,–,–
Cc1ccc(NC(=O)CCC(=O)O)cc1F,–,–,–,–,–,–
O=C(COc1cccc(C(F)(F)F)c1)NNC(=O)Cn1c(=O)cnc2ccccc21,–,–,–,–,–,–
CC(NC(=O)Cc1cccs1)C(c1cccs1)N1CCN(c2ccccc2)CC1 (stereo unspecified),–,–,–,–,–,–
COc1ccc(OCCCn2ccnc2)cc1,–,–,–,–,–,–
Cc1ccc(C)c(OCC(O)CN2CCN(CCN3C(=O)c4cccc5cccc(c45)C3=O)CC2)c1 (stereo unspecified),–,–,–,–,-5.1,–
COc1ccc(/C=C(\NC(=O)c2ccccc2)C(=O)NC2CCS(=O)(=O)C2)cc1 (stereo unspecified),–,–,–,–,–,–
CCn1cc(C(=O)O)c(=O)c2cc(F)c(N/N=C/c3ccccc3[N+](=O)[O-])cc21,–,–,–,–,–,–
Cc1ccc(Sc2ccc(CO)cc2[N+](=O)[O-])cc1,–,-7,–,–,–,–
CCCN(CCC)CCSc1nc(O)c(C(C)C)c(=O)[nH]1,12,–,–,–,–,–
CC[n+]1c(/C=C2/C=C(C)CC(C)C2)sc2ccccc21 (stereo unspecified),–,–,–,–,–,–
CC(C)(C)c1ccc(OCc2ccc(C(=O)NCc3cccnc3)o2)cc1,–,–,–,–,–,–
O=C(NC(=S)Nc1cccc(NC(=O)c2ccc(Cl)cc2Cl)c1)c1cccs1,–,–,–,–,–,–
c1ccc(CN2C3=NCCCN3c3ccccc32)cc1,–,–,–,–,–,–
CN(C)CCNC(=O)c1cc(Sc2ccc(F)cc2)nc2ccccc12,31,–,–,–,–,–
CC(C)c1ccc(-n2c(-c3ccccc3)c[n+]3c2CCc2ccccc2-3)cc1,–,–,-13.7,–,–,–
O=C(Nc1nnc(-c2cccs2)o1)c1cccc(C(F)(F)F)c1,–,–,–,–,–,127
CCSc1nnc([C@H](Cc2c[nH]c3ccccc23)NC(=O)OC(C)(C)C)o1,17,–,–,–,–,–
Cc1ccccc1NC(=S)NCC1CCN(C(C)c2ccccc2)C1 (stereo unspecified),–,–,–,–,–,–
Cc1ccc(-n2c(SCc3cc(=O)n4ccsc4n3)nnc2-c2cccnc2)c(C)c1,–,-7,–,–,–,–
O=[N+]([O-])c1ccc(S(=O)(=O)c2ccccc2)nc1,–,–,-8.1,–,–,–
CCCCCCc1c(O)nc(SCCN(C)C)[nH]c1=O,–,–,–,–,–,65
